Source: PubChem BioAssay
In the library only some 2.5% were active in any assay of this set; here they are far more common.
NSD2 HMT inh: inhibitors of human histone methyltransferase NSD2; hit rate 0.54% among 310,000; NSD2 peptide methylation, AlphaScreen, 120 min; inhibition, % at 12.5 µM; AID 743445; O96028
CDK5 inh: inhibitors of human CDK5/p35 kinase; inhibition, % at 10 µM; AID 488839; Q00535+Q15078; Recombinant CDK5/p35, ADP-Glo luminescence, 60 min; hit rate 0.01% among 330,000;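 active = highest replicate inhibition of at least 50% and at least 75% of replicates reaching 50%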;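 note: plate controls were DMSO neutral control for no effect and GW8510 at 10 µM for full effect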
SR-BI DiI inh: mouse SR-BI HDL lipid transfer inhibition. ldlA[mSR-BI] CHO cells, DiI-HDL uptake fluorescence, 3 h. Q61009. inhibition, % at 12.5 µM. hit rate 0.96% among 320,000;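 active = mean replicate inhibition of at least 70% and a set share of replicates each scoring 70 or more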;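 note: 0% = median of neutral control wells and 100% = median of positive control wells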
Target sequence (Q61009 whole entry, looked up): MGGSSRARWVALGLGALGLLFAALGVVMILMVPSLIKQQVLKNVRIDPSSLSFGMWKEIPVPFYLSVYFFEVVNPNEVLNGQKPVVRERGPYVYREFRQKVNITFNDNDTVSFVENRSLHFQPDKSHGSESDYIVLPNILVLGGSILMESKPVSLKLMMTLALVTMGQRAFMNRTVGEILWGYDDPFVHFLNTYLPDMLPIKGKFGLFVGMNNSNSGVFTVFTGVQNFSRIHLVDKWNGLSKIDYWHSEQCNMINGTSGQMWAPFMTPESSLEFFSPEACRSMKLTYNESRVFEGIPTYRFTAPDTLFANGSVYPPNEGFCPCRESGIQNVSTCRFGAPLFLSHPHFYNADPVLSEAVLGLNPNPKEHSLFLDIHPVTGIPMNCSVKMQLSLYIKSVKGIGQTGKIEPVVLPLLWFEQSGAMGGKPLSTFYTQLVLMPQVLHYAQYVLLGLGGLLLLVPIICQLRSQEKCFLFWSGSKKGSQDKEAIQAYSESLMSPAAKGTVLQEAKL
dFosB act-1: enhances mouse delta FosB homodimer DNA binding; hit rate 0.99% among 340,000; activation, % at 25 µM; purified delta FosB, TAMRA-CDK5 oligo fluorescence polarization; percent of positive-control signal above neutral wells; AID 493131;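 active = mean activation above about 17%, with every replicate also reaching it, limit read from the data, passing the limit was not always enough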
SR-BI DiI-HDL act: enhances SR-BI lipid uptake from DiI-HDL; CHO ldlA[mSR-BI] cells, DiI-HDL uptake fluorescence, 3 h; 100 = double the neutral-control signal; activation, % at 12.5 µM; hit rate 0.096% among 320,000;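 active = mean replicate activation of at least 60% and every replicate at or above 60%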;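 note: 0% = median plate neutral-control signal and 100% = twice that signal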
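system = CHO ldlA[mSR-BI] cells, LDL receptor-null, SR-BI overexpressing | medium = Ham's F12 with 0.5% BSA, HEPES 25 mM, pH 7.4 | probe or stimulus = DiI-HDL 10 µg/mL | compound dosing = single-point compound dose | incubation = compound exposure 3 h, 37 °C | technique = DiI fluorescence, bottom read | read-out = cell-associated DiI fluorescence as measure of HDL uptake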
DYRK1A inh: Dyrk1A (rat) kinase inhibition | inhibition, % at 12.5 µM | Q63470 | hit rate 0.43% among 310,000 | ADP-Glo luminescence, NFATc1 peptide;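 note: plate controls were vehicle with enzyme for no effect and no enzyme for full effect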
dFosB act-2: enhances mouse delta FosB homodimer binding to DNA | activation, % at 24.9 µM | AID 588690 | 2,400 tested, under 10 active | shares compounds with dFosB act-1 | purified delta FosB, TAMRA-CDK5 oligo fluorescence polarization; normalised: neutral wells 0, positive control 100;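 active = highest replicate activation at or above 34% and every replicate reaching that threshold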;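 note: higher polarization means more probe DNA bound by delta FosB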
Numbers without * were called inactive; . = no result given. Cut-off read from the data, not from the text of the source, unless noted: active = inhibition above about 50%; inactive = the rest.

SMILES	NSD2 HMT inh	CDK5 inh	SR-BI DiI inh	dFosB act-1	SR-BI DiI-HDL act	DYRK1A inh	dFosB act-2
Cc1cc(C)c(NC(=O)CSc2nc3ncc(Br)cc3[nH]2)c(C)c1	-3.8	-0.7	-5.0	30.4*	5.0	-0.9	-1.1
O=c1cc(CN2CCN(c3ccccc3F)CC2)c2cc(O)c(-c3ccccc3)cc2o1	-4.1	-0.3	5.8	-3.9	-5.8	7.2	.
COc1ccccc1NC(=O)c1cc(S(=O)(=O)N2CCc3ccccc32)ccc1F	-1.8	-1.7	-0.6	30.2*	0.6	-13.7	5.1
COc1cc(NC(=O)C2CCCN(S(=O)(=O)c3ccc(C)cc3)C2)cc(OC)c1 (stereo unspecified)	-2.0	.	.	.	.	.	.
CCOc1ccc(-c2nnn(CC(=O)Nc3ccccc3OC)n2)cc1OCC	.	0.6	33.1	58.8*	-33.1	0.8	-0.2
O=C(N=c1ccn(-c2nc3ccccc3nc2NS(=O)(=O)c2ccc(Cl)cc2)cc1)c1ccccc1Cl	-1.0	.	.	.	.	.	.
O=C1C2=C(NC(=S)NC2c2ccc(Cl)cc2)NC(c2ccc(Cl)cc2)N1c1ccc(Cl)cc1 (stereo unspecified)	0.4	0.6	2.4	82.1*	-2.4	-2.2	-0.1
CC1CN(S(=O)(=O)c2cccc(C(=O)NCCC3=CCCCC3)c2)CC(C)O1 (stereo unspecified)	-4.9	-0.1	19.7	-8.0	-19.7	-2.5	.
O=C(CSc1nc2c([nH]c3ccccc32)c(=O)n1-c1ccc(F)cc1)NCc1ccco1	.	-0.9	22.8	18.7*	-22.8	-3.4	1.5
Cc1cc(C)[n+]2[nH]c(N)c(N=Nc3ccccc3)c2n1	-1.7	0.2	-2.3	-2.2	2.3	.	.
COc1ccc(C(=O)NCCC2=CCCCC2)cc1OC	-0.3	0.7	8.0	5.4	-8.0	2.0	.
C=CCn1c(SCC(=O)Nc2ncc(Cc3ccc(Br)cc3)s2)nnc1-c1ccncc1	-3.0	-4.1	-16.6	37.3*	16.6	5.9	4.5
O=C(N=c1ccn(-c2nc3ccccc3nc2NS(=O)(=O)c2ccc(Cl)cc2)cc1)c1cccs1	-4.3	1.1	.	31.4*	.	-6.7	3.0
COc1ccc(OCCSCc2nnc(NC(=O)Nc3ccc(Cl)cc3)s2)cc1	-1.2	2.4	6.9	23.6*	-6.9	-1.5	6.1
O=C(Nc1nc2c(F)c(F)c(F)cc2s1)c1ccco1	-5.3	0.1	-15.4	29.9*	15.4	-4.4	1.8
O=C1/C(=C/c2cccc([N+](=O)[O-])c2)Oc2cc(O)ccc21	-0.1	-0.6	3.3	-12.7	-3.3	11.1	.
CC(C)NS(=O)(=O)c1ccc(OCC(=O)NC(C)c2ccccc2)cc1 (stereo unspecified)	-0.8	2.4	0.6	-10.6	-0.6	-5.1	.
O=C(NC1CCc2ccccc21)c1cc(-c2ccc(Cl)cc2)nc2ccccc12 (stereo unspecified)	-3.2	.	.	.	.	.	.
Cc1csc(NC(=O)c2cc3c(C)nn(Cc4ccccc4Cl)c3s2)n1	-2.2	3.9	55.8	45.7*	-55.8	0.3	6.6
CO/N=C/C(C#N)=C/c1cc(C(=O)c2ccc(F)cc2)cn1C	-8.7	1.3	48.1	50.2*	-48.1	5.2	3.4
COc1ccsc1S(=O)(=O)Nc1ccc(C(O)(C(F)(F)F)C(F)(F)F)cc1	-2.3	.	.	.	.	.	.
C=CCC(=O)N1CCC(n2nccc2NC(=O)CCOc2ccccc2)CC1	-1.9	-1.3	-24.6	1.9	24.6	5.3	.
COc1ccc(-c2nc(C(N)=O)c3[nH]c(=O)n(-c4cccc(Cl)c4)c3n2)cc1OC	-0.5	-2.7	-12.0	28.7*	12.0	1.1	-16.7
Cc1ccc(S(=O)(=O)Nc2ccccn2)c(C)c1	-0.7	.	.	.	.	.	.
COc1cc(NC(=O)c2cc([N+](=O)[O-])ccc2NC(=O)CNCc2ccccn2)cc(OC)c1	0.4	-1.7	.	35.5*	.	0.9	-1.3
SMILES	NSD2 HMT inh	CDK5 inh	SR-BI DiI inh	dFosB act-1	SR-BI DiI-HDL act	DYRK1A inh	dFosB act-2
Cn1c(CNc2ccccc2F)nc2ccccc21	-1.1	.	.	.	.	.	.
CC(=O)Nc1ccc(NC(=O)Nc2ccc3c(c2)N(C)C(=O)CS3)cc1	1.0	0.3	1.3	-3.6	-1.3	1.9	.
N#Cc1c(=O)c2nc(NCc3ccccc3)ncc2n2ccccc12	4.9	2.4	-9.2	-5.9	9.2	3.9	.
CCOc1ccc(NC(=O)C2C3C=CC4(O3)C2C(=O)N(Cc2cccnc2)C4C(=O)NC2CCCCC2)cc1 (stereo unspecified)	.	-0.3	-6.3	-6.3	6.3	-6.2	.
Cc1cccc(-n2nnnc2SCC(=O)N(CC(C)C)c2c(N)n(CC(C)C)c(=O)[nH]c2=O)c1	1.7	-0.2	23.8	31.6*	-23.8	-0.1	6.4
COc1ccc(/C=C/C(=O)OCC(=O)Nc2ccc3c(c2)OCO3)cc1	0.5	-1.2	-15.2	28.1*	15.2	.	-9.0
CC(C)CN(C(=O)c1cccs1)C1CCS(=O)(=O)C1 (stereo unspecified)	-1.3	0.6	9.3	-0.3	-9.3	-2.0	.
CC1CC(C)CN(C(=O)Cn2c(SCC(=O)N3CCc4ccccc4C3)nc3ccccc32)C1 (stereo unspecified)	0.7	0.0	31.3	23.8*	-31.3	-2.5	6.0
CCCCn1c(N)c(N(CC(C)C)C(=O)c2cccc(S(=O)(=O)N3CCCCCC3)c2)c(=O)[nH]c1=O	0.1	0.3	-4.0	38.6*	4.0	9.7	-4.7
Cc1ccc(S(=O)(=O)Nc2cccc(-c3ccc4nncn4n3)c2)cc1	0.6	0.1	15.2	19.6*	-15.2	-7.6	-0.7
CC(C)(C)C(Cn1ccnc1)NC(=O)c1ccc2nc(C3CC3)oc2c1 (stereo unspecified)	-1.4	-0.5	-11.9	-0.8	11.9	-3.6	.
COC(=O)C(C)Oc1ccc(-c2nccc(-c3cccs3)n2)cc1 (stereo unspecified)	-0.6	-1.3	-8.5	-17.1	8.5	23.2	.
Cc1cc(C)cc(NC(=O)C(OC(=O)c2ccc(NC(=O)CC#N)cc2)c2ccccc2)c1 (stereo unspecified)	-2.2	0.7	9.9	28.4*	-9.9	3.1	3.0
CS(=O)(=O)c1ccc(Cl)c(NC(=O)Cc2c(Cl)cccc2Cl)c1	-2.7	1.3	5.6	41.0*	-5.6	-4.6	4.8
COc1ccc(Br)cc1CNC(=O)C1CCN(c2nnc(N3CCCC3=O)s2)CC1	-5.5	0.7	32.1	43.3*	-32.1	-4.1	1.6
Cc1ccc(NC(=O)Cn2nnc(C(=O)NCCc3ccccc3)c2N)cc1Cl	8.7	0.1	22.4	18.6*	-22.4	-1.3	1.8
